# In ChEMBL document CHEMBL1152253, “Inhibition of the CRM1-mediated nucleocytoplasmic transport by N-azolylacrylates: structure-activity relationship and mechanism of action” (Bioorg Med Chem, 2008):
# Calls of active or inactive are those of the source. No cut-off for these calls is given here.
# Legend:
# [1] = molecular target: Exportin-1 (Homo sapiens) (UniProt O14980); assay: Inhibition of CRM1-mediated nucleocytoplasmic transport of RevM5 mutant in HEK293 cells assessed as RevM5-GFP nuclear localization at 10 ug/ml after 2 hrs by fluorescence microscopy; format: cell-based
# Method in brief: (§1)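 HEK 293T cells in 96-well trays were transfected with pRevM5-GFP by calcium phosphate, and compound was added one day later. RevM5-GFP distribution was scored by fluorescence microscopy 2 h after addition. Mainly nuclear localization was scored positive; cytoplasmic localization was scored negative.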
# [2] = molecular target: Exportin-1 (Homo sapiens) (UniProt O14980); assay: Inhibition of CRM1-mediated nucleocytoplasmic transport of RevM5 mutant in HEK293 cells assessed as RevM5-GFP nuclear localization at 0.08 ug/ml after 2 hrs by fluorescence microscopy; format: cell-based; method in brief: as §1
# [3] = molecular target: Exportin-1 (Homo sapiens) (UniProt O14980); assay: Inhibition of CRM1-mediated nucleocytoplasmic transport of RevM5 mutant in HEK293 cells assessed as RevM5-GFP nuclear localization at 2 ug/ml after 2 hrs by fluorescence microscopy; format: cell-based; method in brief: as §1
# [4] = molecular target: Exportin-1 (Homo sapiens) (UniProt O14980); assay: Inhibition of CRM1-mediated nucleocytoplasmic transport of RevM5 mutant in HEK293 cells assessed as RevM5-GFP nuclear localization at 0.4 ug/ml after 2 hrs by fluorescence microscopy; format: cell-based; method in brief: as §1
# [5] = test system: Human immunodeficiency virus 1; assay: Antiviral activity against HIV1 NL4-3 infected in HEK293T cells assessed as inhibition of virion-associated p24 antigen production after 24 hrs by ELISA; format: functional, organism-based
# Method in brief: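 HEK 293T cells in DMEM with 10% heat-inactivated FCS were transfected with the HIV-1 molecular clone NL4-3 by calcium phosphate. Compounds were added at a range of concentrations. Virus-associated p24 antigen in the supernatant was measured by ELISA 24 h after compound addition.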
# [6] = test system: Human immunodeficiency virus 1; assay: Antiviral activity against HIV1 3B infected in human OM10.1 cells assessed as inhibition of TNF-alpha-induced viral p24 production at 5 ug/mL after 48 hrs by ELISA; format: functional; parameters: scale not given: the % may be the effect or the level left
# Method in brief: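 OM10.1 cells chronically infected with HIV-1(IIIB), grown in RPMI 1640 with 10% FCS, were washed twice to remove cell-free virus and seeded at 120,000 cells/well with compound. Cultures were stimulated with 1 ng/ml TNF-α and incubated 48 h at 37 °C. Supernatant p24 was measured by ELISA.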
# [7] = Cytotoxicity against HIV1 3B infected human OM10.1 cells at 20 ug/mL after 48 hrs by MTT assay; format: cell-based
# Method in brief: (§2)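 Cytotoxicity was read by MTT viability staining on the same TNF-α-stimulated (1 ng/ml), twice-washed HIV-1(IIIB) chronically infected OM10.1 cultures (120,000 cells/well). Compound was present throughout the 48 h incubation at 37 °C.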
# [8] = Cytotoxicity against HIV1 3B infected human OM10.1 cells at 10 ug/mL after 48 hrs by MTT assay; format: cell-based; method in brief: as §2
# HeLa [9] = assay: Inhibition of Rev-BFP/CRM1-EYFP interaction in human HeLa cells assessed as Rev-BFP/CRM1-EYFP nuclear colocalization by fluorescence microscopy; format: cell-based
# Method in brief: (§3)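 HeLa cells were co-transfected with Rev-BFP and CRM1-EYFP constructs (wild type or Cys528 mutant). One day later cells were PBS-washed and treated with compound in complete DMEM. Live cells were imaged by confocal microscopy at 30, 120 and 180 min and at 24 h. BFP was excited by a multiphoton laser at 760 nm, with emission collected at 390–480 nm. Read-out was Rev-dependent nucleolar co-localization of CRM1-EYFP.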
# HeLa [10] = assay: Inhibition of Rev-BFP/CRM1Cys528Ser-EYFP mutant interaction in human HeLa cells assessed as Rev-BFP/CRM1Cys528Ser-EYFP nuclear colocalization at 25 nM after 2 hrs by fluorescence microscopy; format: cell-based; method in brief: as §3
# Sequence of Exportin-1 (Homo sapiens) (O14980 whole entry): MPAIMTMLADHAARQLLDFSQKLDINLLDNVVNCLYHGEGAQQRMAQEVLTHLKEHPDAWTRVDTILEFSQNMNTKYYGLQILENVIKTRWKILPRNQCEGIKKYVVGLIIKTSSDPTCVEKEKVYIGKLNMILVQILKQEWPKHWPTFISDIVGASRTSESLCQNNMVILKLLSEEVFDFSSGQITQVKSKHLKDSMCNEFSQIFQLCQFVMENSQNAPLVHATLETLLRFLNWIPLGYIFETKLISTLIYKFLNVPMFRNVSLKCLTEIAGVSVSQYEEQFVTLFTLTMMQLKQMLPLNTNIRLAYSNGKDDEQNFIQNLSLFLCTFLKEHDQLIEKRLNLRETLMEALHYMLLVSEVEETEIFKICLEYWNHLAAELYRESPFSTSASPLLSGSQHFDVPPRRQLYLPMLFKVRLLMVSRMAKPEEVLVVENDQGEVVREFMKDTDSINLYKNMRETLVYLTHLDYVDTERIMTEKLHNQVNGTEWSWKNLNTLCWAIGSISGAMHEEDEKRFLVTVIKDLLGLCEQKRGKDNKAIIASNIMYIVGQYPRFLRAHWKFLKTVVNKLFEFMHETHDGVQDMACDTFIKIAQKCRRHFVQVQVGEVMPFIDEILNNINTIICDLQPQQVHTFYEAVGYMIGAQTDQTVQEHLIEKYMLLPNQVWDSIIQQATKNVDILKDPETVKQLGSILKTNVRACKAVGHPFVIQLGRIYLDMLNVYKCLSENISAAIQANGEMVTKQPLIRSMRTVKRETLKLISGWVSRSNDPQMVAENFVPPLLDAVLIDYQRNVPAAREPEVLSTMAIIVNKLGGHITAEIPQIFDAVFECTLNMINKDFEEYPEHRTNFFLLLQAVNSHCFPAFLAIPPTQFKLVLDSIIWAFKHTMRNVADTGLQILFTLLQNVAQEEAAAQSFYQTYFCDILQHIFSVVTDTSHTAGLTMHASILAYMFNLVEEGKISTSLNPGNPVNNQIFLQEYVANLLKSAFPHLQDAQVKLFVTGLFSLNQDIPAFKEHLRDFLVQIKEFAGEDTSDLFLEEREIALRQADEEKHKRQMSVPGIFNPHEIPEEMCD
SMILES,Activity [1],Activity [2],Activity [3],Activity [4],also measured
CCOC(=O)/C=C\n1ccc(-c2ccccc2)n1,inactive,inactive,inactive,inactive,–
CCOC(=O)/C=C/n1nnnc1-c1cccc(F)c1,–,inactive,inactive,inactive,–
CCOC(=O)/C=C/n1ccc(-c2ccccc2)n1,inactive,inactive,inactive,inactive,–
CCOC(=O)/C=C\n1nnnc1-c1cccc(Br)c1,inactive,inactive,inactive,inactive,–
c1ccc(-c2nnn[nH]2)cc1,inactive,inactive,inactive,inactive,–
CCOC(=O)/C=C\n1nnnc1-c1cccc(F)c1,inactive,inactive,inactive,inactive,–
CCOC(=O)/C=C/n1nnnc1-c1cccc(Br)c1,–,inactive,inactive,inactive,–
CCOC(=O)/C=C\n1nnc(-c2ccccc2)n1,Active,inactive,inactive,inactive,–
CCOC(=O)/C=C/n1nnc(-c2cccc(Cl)c2)n1,Active,inactive,–,inactive,"EC50 ([5]; Human immunodeficiency virus 1, NL4-3, HEK-293T): 0.6 µg/mL; Activity [6]: 94%; Activity [7]: Toxic; Activity [8]: Toxic"
CCOC(=O)/C=C/n1nnnc1-c1cccc(Cl)c1,–,inactive,inactive,inactive,–
CCOC(=O)/C=C/n1nnc(-c2ccc(Cl)cc2)n1,Active,inactive,inactive,inactive,–
CCOC(=O)/C=C/n1nnnc1-c1cccc(I)c1,–,inactive,inactive,inactive,–
Cc1ccnc2c1NC(=O)c1cccnc1N2C1CC1,–,–,–,–,Activity ([5]; HEK-293T): inactive
CCOC(=O)/C=C\n1ncnn1,inactive,inactive,inactive,inactive,–
CCOC(=O)/C=C\n1nnnc1-c1cccc(I)c1,inactive,inactive,inactive,inactive,–
CCOC(=O)/C=C\n1nnc(-c2ccccc2Cl)n1,Active,inactive,Active,–,–
CCOC(=O)/C=C/n1nnnc1-c1ccccc1,inactive,inactive,inactive,inactive,–
CCOC(=O)/C=C/n1nnc(-c2cccc(F)c2)n1,Active,inactive,inactive,inactive,–
CCOC(=O)/C=C\n1nnc(-c2ccc(Cl)cc2)n1,Active,inactive,–,inactive,–
CCOC(=O)/C=C\n1nnc(-c2cc(Cl)ccc2N)n1,Active,inactive,Active,Active,–
CCOC(=O)/C=C/n1nnc(-c2ccccc2)n1,–,inactive,–,inactive,–
CCOC(=O)C=Cn1ccnc1-c1ccccc1,inactive,inactive,inactive,inactive,–
Clc1ccccc1-c1nnn[nH]1,inactive,inactive,inactive,inactive,–

SMILES,Activity [1],Activity [2],Activity [3],Activity [4],also measured
CCOC(=O)/C=C\n1nnnc1-c1cccc(Cl)c1,Active,inactive,inactive,inactive,–
CCOC(=O)/C=C/n1nnc(-c2cccc(I)c2)n1,Active,inactive,–,inactive,–
CCOC(=O)/C=C/n1cnc(-c2ccccc2)c1,–,inactive,inactive,inactive,–
CCOC(=O)/C=C\n1nnnc1-c1ccc(Cl)cc1,Active,inactive,inactive,inactive,–
CCOC(=O)/C=C/n1cnc(-c2ccccc2N)n1,inactive,inactive,inactive,inactive,–
Ic1cccc(-c2nnn[nH]2)c1,inactive,inactive,inactive,inactive,–
CCOC(=O)/C=C\n1cnc(-c2ccccc2N)n1,Active,inactive,–,inactive,–
CCOC(=O)/C=C\n1nnc(-c2cccc(Br)c2)n1,Active,inactive,Active,–,–
CCOC(=O)/C=C/n1nnc(-c2cc(Cl)ccc2N)n1,Active,inactive,Active,inactive,–
Fc1cccc(-c2nnn[nH]2)c1,inactive,inactive,inactive,inactive,–
Brc1cccc(-c2nnn[nH]2)c1,inactive,inactive,inactive,inactive,–
CCOC(=O)/C=C\n1cnc(-c2ccccc2)c1,Active,inactive,–,inactive,–
Nc1cc(Cl)ccc1-c1nnn[nH]1,inactive,inactive,inactive,inactive,–
CCOC(=O)/C=C\n1nnc(-c2cccc(I)c2)n1,Active,inactive,Active,–,–
CCOC(=O)/C=C\n1nnnc1-c1ccccc1Cl,–,inactive,inactive,inactive,–
CCOC(=O)/C=C/n1ccnc1-c1ccccc1,inactive,inactive,inactive,inactive,–
CCOC(=O)/C=C/n1nnc(-c2cccc(Br)c2)n1,Active,inactive,–,inactive,–
CCOC(=O)/C=C/n1nnnc1-c1ccc(Cl)cc1,inactive,inactive,inactive,inactive,–
CCOC(=O)/C=C/n1nnc(-c2ccccc2Cl)n1,Active,inactive,inactive,inactive,–
CCOC(=O)/C=C\n1nnc(-c2cccc(F)c2)n1,Active,inactive,Active,–,–
Clc1ccc(-c2nnn[nH]2)cc1,inactive,inactive,inactive,inactive,–
CCOC(=O)/C=C/n1ncnn1,inactive,inactive,inactive,inactive,–
CCC(=C/[C@H](C)C/C=C/C(C)=C/[C@@H](C)C(=O)[C@@H](C)[C@H](O)[C@@H](C)C/C(C)=C/C(=O)O)/C=C/[C@@H]1OC(=O)C=C[C@@H]1C,–,–,–,–,Activity (HeLa [9]): inactive; Activity (HeLa [10]): inactive
